# Experimental data: ChEMBL document CHEMBL2417381, “New anticancer agents mimicking protein recognition motifs” (J Med Chem, 2013)
# Active and inactive are the calls of the source. The rule behind the calls is not given here.
# What was measured:
# [1] = target: Tumour suppressor p53/oncoprotein Mdm2 (Homo sapiens) (UniProt P04637+Q00987); experiment: Inhibition of human recombinant p53-MDM2 interaction assessed as p53 release by NMR spectroscopy relative to untreated control; format: protein assay
# How it was run: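 Complex formed from refolded recombinant His-tagged human p53 (residues 1-312, expressed in E. coli BL21(DE3) RIL) and refolded MDM2, mixed 1:2, with excess MDM2 removed by gel filtration. Complex at 0.1 mM in 50 mM phosphate pH 7.4, 150 mM KCl, 5 mM DTT; formal protein:inhibitor molar ratio 1:1.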
# [2] = Solubility of the compound in phosphate buffer at pH 7.4 by UV-Visible spectrophotometry; format: physicochemical
# How it was run: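 10 mM DMSO stock added one microlitre at a time, 10 min apart, to 20 mM phosphate buffer with 150 mM KCl, pH 7.4, at 25 °C. Precipitation followed as the rise in light-scattering absorbance over 500–900 nm.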
# [3] = system: M14; experiment: Induction of apoptosis in human M14 cells assessed as accumulation of p53 in nuclear fraction after 48 hrs by Western blotting analysis relative to control; format: functional, cell-based
# [4] = system: M14; experiment: Induction of apoptosis in human M14 cells assessed as accumulation of p53 in nuclear fraction after 24 hrs by Western blotting analysis relative to control; format: functional, cell-based
# [5] = system: M14; experiment: Induction of p53 expression in human M14 cells after 48 hrs by Western blotting analysis; format: functional, cell-based
# How it was run: (§1)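 Treated cells lysed in modified RIPA buffer (10 mM Tris-HCl pH 7.4, 150 mM NaCl, 1 mM EDTA, 1% NP40, 0.1% deoxycholate, 1 mM PMSF, protease inhibitors). Equal protein loads separated on 10–12% SDS-PAGE and blotted to nitrocellulose. Blocked in 10% milk/0.1% Tween-20, probed with anti-cyclin A or anti-p53 and HRP secondary; tubulin used as loading reference.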
# [6] = system: M14; experiment: Cell cycle arrest at G1/S phase in human M14 cells assessed as increase in cyclin A expression at IC50 after 48 hrs by Western blotting analysis; format: functional, cell-based; how it was run: as §1
# [7] = system: M14; experiment: Cell cycle arrest at G1/S phase in human M14 cells assessed as increase in cyclin A expression at IC50 after 24 hrs by Western blotting analysis; format: functional, cell-based; how it was run: as §1
# [8] = system: M14; experiment: Cell cycle arrest at S phase in human M14 cells assessed as change in size of nucleus after 24 hrs by DAPI staining-based fluorescence microscopy; format: functional
# How it was run: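 M14 cells grown on coverslips and dosed after 24 h. Fixed in 3.7% formaldehyde for 30 min, quenched with 0.1 M glycine, then DAPI-stained 20 min at room temperature. Nuclear areas measured by fluorescence microscopy image analysis. Mean ± SEM of at least twenty measurements; one-way ANOVA with Bonferroni post test.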
# [9] = system: M14; experiment: Induction of apoptosis in human M14 cells after 48 hrs by propidium iodide staining-based flow cytometry; format: functional, cell-based
# How it was run: (§2)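 5 × 10^4 M14 cells cultured 24 h, then dosed and cultured a further 24 or 48 h. Permeabilized cells labelled 30 min at 4 °C with propidium iodide in 0.1% sodium citrate/0.1% Triton X-100, then analysed by flow cytometry. For cell cycle, 10,000 events per sample assigned to G0/G1, S and G2/M. Each determination repeated three times.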
# [10] = system: M14; experiment: Cell cycle arrest in human M14 cells assessed as accumulation at G2/M phase after 24 hrs by propidium iodide staining-based flow cytometry; format: functional; details: in the assay text read “accumulation at S phase” for “accumulation at G2/M phase”; how it was run: as §2
# [11] = system: M14; experiment: Cell cycle arrest in human M14 cells assessed as accumulation at S phase after 24 hrs by propidium iodide staining-based flow cytometry; format: functional; how it was run: as §2
# [12] = system: M14; experiment: Cell cycle arrest in human M14 cells assessed as accumulation at G0/G1 phase after 24 hrs by propidium iodide staining-based flow cytometry; format: functional; details: in the assay text read “accumulation at S phase” for “accumulation at G0/G1 phase”; how it was run: as §2
# [13] = system: M14; experiment: Antiproliferative activity against human M14 cells assessed as cell viability incubated for 24 hrs followed by compound washout measured after 48 hrs by MTT assay; format: functional, cell-based
# How it was run: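 M14 cells exposed for 24 h, then medium removed and cells resuspended in compound-free medium. Further incubation for 24 and 48 h, then viability read by MTT: 1 mg/mL for 1–3 h at 37 °C, formazan dissolved in DMSO, absorbance at 550 and 620 nm.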
# [14] = system: RAW264.7; experiment: Antiproliferative activity against mouse RAW264.7 cells after 48 hrs by MTT assay; format: cell-based; details: RAW264.7, 48 h
# How it was run: (§3)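 Cells grown at 37 °C in DMEM with 25 mM glucose, 10% fetal calf serum, penicillin/streptomycin and 2 mmol/L glutamine. 5000 cells per well; after 24 h, exposed to 100 nM–100 µM for 24 and 48 h. MTT 1 mg/mL for 1–3 h at 37 °C, formazan dissolved in DMSO, absorbance read at 550 and 620 nm. IC50 from four-parameter sigmoidal nonlinear regression.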
# [15] = system: M14; experiment: Cytostatic activity against human M14 cells at 5 to 10 uM after 24 hrs by trypan blue dye exclusion assay relative to control; format: functional, cell-based
# How it was run: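 Exponentially growing M14 cells plated and grown 24 h. Then treated at 5 and 10 µM in 0.1% DMSO for 24, 48 or 72 h. Stained with 0.2% trypan blue and counted in a hemocytometer; percentage of dead cells calculated.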
# [16] = system: Jurkat; experiment: Antiproliferative activity against human Jurkat cells after 48 hrs by MTT assay; format: functional, cell-based; how it was run: as §3
# [17] = system: Huh-7; experiment: Antiproliferative activity against human HuH7 cells after 48 hrs by MTT assay; format: functional, cell-based; details: Huh-7, 48 h; how it was run: as §3
# [18] = system: MCF7; experiment: Antiproliferative activity against human MCF7 cells after 48 hrs by MTT assay; format: functional, cell-based; details: MCF7, 48 h; how it was run: as §3
# [19] = system: M14; experiment: Antiproliferative activity against human M14 cells after 48 hrs by MTT assay; format: functional, cell-based; details: M14, 48 h; how it was run: as §3
# [20] = system: M14; experiment: Induction of p53 expression in human M14 cells after 24 hrs by Western blotting analysis; format: functional, cell-based; how it was run: as §1
# Chain of Tumour suppressor p53/oncoprotein Mdm2 (Homo sapiens) (P04637 whole entry, looked up, the tested form may be a part): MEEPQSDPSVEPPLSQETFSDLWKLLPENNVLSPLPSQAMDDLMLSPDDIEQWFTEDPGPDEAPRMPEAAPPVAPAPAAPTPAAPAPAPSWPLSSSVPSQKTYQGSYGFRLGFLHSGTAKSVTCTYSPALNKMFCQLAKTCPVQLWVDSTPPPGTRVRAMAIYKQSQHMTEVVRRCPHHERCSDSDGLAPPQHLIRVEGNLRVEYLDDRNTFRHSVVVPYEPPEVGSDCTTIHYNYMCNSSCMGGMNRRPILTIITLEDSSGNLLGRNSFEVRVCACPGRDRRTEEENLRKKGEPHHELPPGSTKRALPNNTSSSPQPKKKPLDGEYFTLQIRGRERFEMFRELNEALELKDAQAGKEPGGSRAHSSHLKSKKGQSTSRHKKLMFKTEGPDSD
# Chain of Tumour suppressor p53/oncoprotein Mdm2 (Homo sapiens) (Q00987 whole entry, looked up, the tested form may be a part): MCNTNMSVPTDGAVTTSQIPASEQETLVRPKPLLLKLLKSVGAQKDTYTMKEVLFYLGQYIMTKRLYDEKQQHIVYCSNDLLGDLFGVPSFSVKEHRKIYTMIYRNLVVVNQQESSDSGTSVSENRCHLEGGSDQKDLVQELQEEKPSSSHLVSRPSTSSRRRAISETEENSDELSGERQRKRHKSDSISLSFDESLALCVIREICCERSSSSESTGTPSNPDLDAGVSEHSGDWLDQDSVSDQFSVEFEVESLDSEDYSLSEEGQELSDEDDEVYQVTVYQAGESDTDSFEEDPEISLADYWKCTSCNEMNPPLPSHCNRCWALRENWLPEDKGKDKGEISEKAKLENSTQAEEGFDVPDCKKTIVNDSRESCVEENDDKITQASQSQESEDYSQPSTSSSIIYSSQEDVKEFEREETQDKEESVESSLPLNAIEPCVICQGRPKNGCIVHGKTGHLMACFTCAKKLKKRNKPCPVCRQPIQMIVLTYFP
inhibition [1],solubility [2] [µM],IC50 [16] [µM],IC50 [17] [µM],IC50 [18] [µM],Compound,Activity [3],Activity [4],Activity [5],Activity [6],Activity [7],Activity [8],Activity [9],Activity [10],Activity [11],Activity [12],Activity [13],IC50 [14] [µM],Activity [15],IC50 [19] [µM],Activity [20]
inactive,≤ 6.8,> 100,> 100,> 100,Cc1ccc(Cn2c(C(=O)NCc3cccc(Cl)c3)cc(C(=O)c3ccccc3)c2C)cc1,inactive,Active,inactive,Active,Active,Active,Active,Active,Active,Active,inactive,> 100,inactive,2.5,Active
–,–,> 100,> 100,> 100,Cc1c(C(=O)c2ccccc2)cc(C(=O)NCc2cccc(I)c2)n1Cc1ccccc1,inactive,Active,inactive,Active,Active,Active,Active,Active,Active,Active,inactive,> 100,inactive,5,Active
–,–,> 100,> 100,> 100,Cc1c(C(=O)c2ccccc2)cc(C(=O)NCc2cccc(Cl)c2)n1Cc1ccccc1,inactive,Active,inactive,–,Active,Active,Active,Active,Active,Active,inactive,> 100,inactive,7.5,Active
